This passage reports inhibition, Decrease and IC50 results from ChEMBL document CHEMBL1132971, “New azolidinediones as inhibitors of protein tyrosine phosphatase 1B with antihyperglycemic properties” (J Med Chem, 2000).

Calls of active or inactive are those of the source. No cut-off for these calls is given here.

Experiment [1] concerns the target T1, Tyrosine-protein phosphatase non-receptor type 1 (Rattus norvegicus) (UniProt P20417).
T1 sequence (whole entry): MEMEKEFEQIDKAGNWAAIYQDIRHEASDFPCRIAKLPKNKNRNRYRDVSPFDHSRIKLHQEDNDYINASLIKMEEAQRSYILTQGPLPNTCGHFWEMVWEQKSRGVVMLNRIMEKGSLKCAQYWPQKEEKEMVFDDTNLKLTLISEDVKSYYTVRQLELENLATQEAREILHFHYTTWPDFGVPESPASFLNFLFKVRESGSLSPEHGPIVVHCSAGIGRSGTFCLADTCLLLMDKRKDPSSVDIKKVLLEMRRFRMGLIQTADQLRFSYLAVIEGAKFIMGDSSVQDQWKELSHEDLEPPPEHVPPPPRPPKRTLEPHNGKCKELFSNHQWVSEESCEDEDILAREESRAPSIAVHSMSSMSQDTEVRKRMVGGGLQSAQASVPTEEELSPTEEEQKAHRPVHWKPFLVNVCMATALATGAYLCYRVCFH
In words: Inhibition of PTPase activity using recombinant r-PTP1B as the enzyme and IR-triphosphopeptide as substrate at 50 uM. In short, it runs like this:
(§1)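 Rat recombinant PTP1B in 33 mM TRIS-HCl, 2 mM EDTA, 50 mM β-mercaptoethanol, pH 7.4 (about 1000-2000 nmol/min/mg). Preincubated 10 min at 37 °C with or without compound in HEPES buffer pH 7.4. Released phosphate read by malachite green-ammonium molybdate at 650 nm against a phosphate standard. Quadruplicates. IC50 by four-parameter logistic fit.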

Experiment [2] concerns the target T2, Tyrosine-protein phosphatase non-receptor type 1 (Mus musculus) (UniProt P35821).
T2 sequence (whole entry): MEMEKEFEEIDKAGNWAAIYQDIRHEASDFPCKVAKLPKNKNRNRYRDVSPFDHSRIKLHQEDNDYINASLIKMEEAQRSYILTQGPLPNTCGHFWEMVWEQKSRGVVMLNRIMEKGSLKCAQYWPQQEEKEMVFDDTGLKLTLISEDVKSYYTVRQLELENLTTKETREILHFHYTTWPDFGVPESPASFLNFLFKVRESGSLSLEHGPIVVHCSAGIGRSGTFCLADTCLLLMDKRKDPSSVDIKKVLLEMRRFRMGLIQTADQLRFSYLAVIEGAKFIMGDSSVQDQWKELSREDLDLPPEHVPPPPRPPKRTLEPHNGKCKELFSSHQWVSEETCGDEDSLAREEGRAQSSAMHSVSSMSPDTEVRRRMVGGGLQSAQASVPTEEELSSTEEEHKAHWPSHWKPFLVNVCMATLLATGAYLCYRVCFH
As to the kind of experiment: Ability to decrease plasma insulin levels in mouse at a dose 100 mg/kg/day. The format is functional, organism-based. In short, it runs like this: (§2)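 Diabetic db/db or ob/ob mice dosed orally once daily for 4 days. Plasma glucose and insulin reported as percent change from a vehicle-treated group. 4-6 mice per group. Significance set at p < 0.05 or p < 0.01 versus vehicle; NS means generally less than -15% change.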

Experiment [3] concerns the target T2, Tyrosine-protein phosphatase non-receptor type 1 (Mus musculus). In words: In vivo ability to decrease plasma glucose levels in diabetic C57BL/KsJ ob/ob mouse at a dose 100 mg/kg/day. The format is functional, organism-based. The method in brief: as §2
Experiment [4] deals with T1, Tyrosine-protein phosphatase non-receptor type 1 (Rattus norvegicus). In words: Inhibition of PTPase (PTP1B) activity in rat hepatic membrane at 50 uM concentration, using pNPP as the substrate. It counts as cell membranes. Conditions: Liver. In short, it runs like this:
(§3)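 Liver membranes from male Sprague-Dawley rats (100-150 g), about 30 µg protein per well. Preincubated 10 min at 37 °C with compound in 1.25% DMSO in 50 mM HEPES pH 7.4. Then 6.33 mM pNPP for 30 min at 37 °C, stopped with NaOH. p-Nitrophenol read at 410 nm. Run in triplicate. Reported as percent of untreated control.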

For experiment [5], the system named is Mus musculus. As to the kind of experiment: Evaluated in vivo for their ability to decrease plasma glucose levels in diabetic C57BL/KsJ db/db mouse at a dose 100 mg/kg/day. The format is functional. In short, it runs like this: as §2
Experiment [6] has as its target T3, Tyrosine-protein phosphatase non-receptor type 1 (Rattus norvegicus, UniProt P20417).
T3 sequence (P20417 whole entry): T1 sequence (whole entry)
In words: Inhibition of PTPase activity using recombinant r-PTP1B and IR-triphosphopeptide as substrate; ND is no data. In short, it runs like this: as §1

Experiment [7] has as its target T3, Tyrosine-protein phosphatase non-receptor type 1. In words: Inhibition of PTPase activity using recombinant r-PTP1B as the enzyme and IR-triphosphopeptide as substrate. The method in brief: as §1
The subject of experiment [8] is Mus musculus. In words: Evaluated in vivo for their ability to decrease plasma glucose levels in diabetic C57BL/KsJ db/db mouse at a dose 100 mg/kg/day, *p indicates <0.05. It counts as functional. In short, it runs like this:
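Mice dosed orally once daily for 4 days; plasma glucose and insulin measured and expressed as percent change versus a vehicle-treated group (mean ± SE, 4-6 mice/group). NS is generally less than -15% change. Significance is versus vehicle-treated mice.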

Experiment [9] concerns the target T1, Tyrosine-protein phosphatase non-receptor type 1 (Rattus norvegicus). In words: Inhibition of Protein-tyrosine phosphatase 1B activity in rat hepatic membrane at a concentration of 50 uM using pNPP as the substrate. The format is cell membranes. Conditions: Liver. The method in brief:
as §3

The inhibition is the change of the read-out against control, counted positive when it falls. The term IC50 denotes the midpoint of a concentration-inhibition curve.

Consider `Cc1oc(-c2ccc(C(F)(F)F)cc2)nc1COc1cccc(C2(C)CC2Cn2oc(=O)[nH]c2=O)c1` (centres undefined), for which the inhibition in experiment [1] amounted to 1%; in experiment [4], 51%. In addition, the Decrease entry in [2] and in experiment [3] was “Not significant” throughout.

Consider `C/C(=C\CC1OC(=O)NC1=O)c1cccc(OCc2nc(-c3ccccc3)oc2C)c1` (centres undefined), for which the Decrease in the experiment on Mus musculus [5] was 18%; in [2] it was “Not significant”; in [3] it was “Not significant”. In addition, the IC50 entry in experiment [6] was “Not significant”. For the same compound, the inhibition in experiment [4] is 23%.

For the compound `C/C(=C\Cn1oc(=O)[nH]c1=O)c1cccc(OCCc2nc(-c3ccccc3)oc2C)c1`, the Decrease in the experiment with Mus musculus [5] was 38%; in [2], “Not significant”; in experiment [3] it was “Not significant”. Besides, the inhibition in [4] was found to be 45%. Moreover, the IC50 in experiment [7] came out at 24 µM.

`COc1cc(OCc2nc(-c3ccc(C(F)(F)F)cc3)oc2C)cc(/C(C)=C/Cn2oc(=O)[nH]c2=O)c1`: the inhibition in [1] turned out to be 12%; in experiment [4] it was 49%.

As for `C/C(=C\Cn1oc(=O)[nH]c1=O)c1cccc(OCc2cc(C(F)(F)F)cc(C(F)(F)F)c2)c1`, the IC50 in experiment [7] came out at 4.1 µM.

For `C/C(=C\Cn1oc(=O)[nH]c1=O)c1ccccc1OCc1nc(-c2ccc(C(F)(F)F)cc2)oc1C`, the Decrease result in experiment [2] and in experiment [3] was “Not significant” in each case. Also, the inhibition entry in experiment [4] is “Not significant”. Besides, the IC50 in [7] was determined as 43 µM.

For `Cc1oc(-c2ccc(C(F)(F)F)cc2)nc1COc1cccc(CCCn2oc(=O)[nH]c2=O)c1`, the inhibition in [1] worked out at 4.3%; in experiment [4], 54%. The Decrease entry in experiment [2] was “Not significant”; in experiment [3], “Not significant”; with Mus musculus [8] it was 21%.

As for `CCCC/C(=C\Cn1oc(=O)[nH]c1=O)c1cccc(Oc2ccccc2)c1`, the inhibition in experiment [4] was found to be 63%. The IC50 in experiment [7] was 2 µM.

For the compound `C/C(=C\Cn1oc(=O)[nH]c1=O)c1cccc(OCc2nc(-c3ccccc3)oc2C)c1` (stereo in doubt; 49), the inhibition in [9] was determined as 35%.

With `Cc1oc(-c2ccc(C(F)(F)F)cc2)nc1COc1ccc2c(c1)C=C/C2=C\Cn1oc(=O)[nH]c1=O`, the inhibition in experiment [1] was determined as 83%; in experiment [4] it was 31%.

In the case of `Cc1oc(-c2ccc(Cl)cc2)nc1COc1cccc(/C=C/C(C)n2oc(=O)[nH]c2=O)c1` (centres undefined), the Decrease was 20% in the experiment with Mus musculus [5], “Not significant” in experiment [2] and “Not significant” in experiment [3]. For the same compound, the IC50 entry in experiment [6] was “Not significant”. In addition, in experiment [4], the inhibition turned out to be 33%.

For `C/C(=C\CN1CC(=O)NC1=O)c1cccc(OCc2nc(-c3ccc(C(F)(F)F)cc3)oc2C)c1`, the Decrease result in experiment [2] and in [3] was “Not significant” each time. Moreover, in [7], the IC50 stood at 13 µM.

For the compound `CCCC/C(=C\Cn1oc(=O)[nH]c1=O)c1cccc(Oc2ccc(OC)cc2)c1`, the inhibition in [4] came to 62%. Besides, in [7], the IC50 was determined as 10 µM.

With `C/C(=C\Cn1oc(=O)[nH]c1=O)c1cccc(OCc2coc(-c3ccc(C(F)(F)F)cc3)n2)c1`, the Decrease result in experiment [2] and in [3] was “Not significant” each time. In [4], the inhibition turned out to be 32%. For the same compound, the IC50 in experiment [7] is 19 µM.

Turning to `C/C(=C\C(C)n1oc(=O)[nH]c1=O)c1cccc(OCc2nc(-c3ccc(C(F)(F)F)cc3)oc2C)c1` (centres undefined), the Decrease in the experiment with Mus musculus [5] is 16%; in experiment [2], “Not significant”; in [3], “Not significant”. Further, the inhibition in [4] turned out to be 38%.

Take `C/C(=C\CC1OC(=O)NC1=O)c1cccc(OCc2nc(-c3ccc(OCC(F)(F)F)cc3)oc2C)c1` (centres undefined): the Decrease result in the experiment with Mus musculus [5] was “inactive”. Moreover, the Decrease result in [2] and in [3] was “Not significant” in each case. Moreover, the IC50 entry in experiment [6] is recorded as “Not significant”. Besides, the inhibition in experiment [4] came to 37%.

`Cc1oc(-c2ccccc2)nc1COc1cccc(C#CC(C)n2oc(=O)[nH]c2=O)c1` (centres undefined): the Decrease entry in experiment [2] and in [3] was “Not significant” each time. This compound showed an inhibition in experiment [4] of 23%.

Take `C/C(Cn1oc(=O)[nH]c1=O)=C(/C)c1cccc(OCc2nc(-c3ccc(C(F)(F)F)cc3)oc2C)c1`: the Decrease in the experiment with Mus musculus [5] was determined as 20%. The inhibition in experiment [4] came to 47%.

Take `C/C(=C\Cn1oc(=O)[nH]c1=O)c1cccc(OCc2ccc3c(Cl)cccc3c2)c1`: in experiment [4], the inhibition was found to be 20%. Also, the IC50 in [7] is 16 µM.

In the case of `CCCC/C(=C\Cn1oc(=O)[nH]c1=O)c1cccc(Oc2ccc(C)cc2)c1`, the inhibition in experiment [4] came to 62%. Moreover, the IC50 in [7] was 13 µM.

On to `C/C(=C\Cn1oc(=O)[nH]c1=O)c1cccc(OCc2nc(-c3ccccc3)oc2C)c1` (stereo in doubt; 67), for which, in experiment [9], the inhibition came to 25%.

In turn, `CC1(COc2ccc(CC3SC(=O)NC3=O)cc2)CCCCC1` (centres undefined) [CIGLITAZONE] came in with a Decrease in the experiment with Mus musculus [5] of 32%. The compound further came in with an inhibition in [4] of 20%.

Consider `CCCCc1oc2ccccc2c1Cc1cccc(/C(C)=C/Cn2oc(=O)[nH]c2=O)c1`, for which the IC50 in [7] is 1.3 µM.

In the case of `Cc1oc(-c2ccc(C(F)(F)F)cc2)nc1COc1cccc(/C(=C/Cn2oc(=O)[nH]c2=O)C2CCCCC2)c1`, the inhibition in experiment [1] was found to be 49%; in [4] it was 66%. For the same compound, the Decrease result in experiment [2] and in experiment [3] was “Not significant” throughout.

In the case of `C/C(=C\Cn1oc(=O)[nH]c1=O)c1cccc(OCc2nc(-c3ccc(OCC(F)(F)F)cc3)oc2C)c1`, the results for the Decrease result (in [2]; in experiment [3]; with Mus musculus [8]) were “Not significant”, “Not significant” and 44%, respectively. Moreover, in experiment [6], the IC50 result is recorded as “Not significant”. Also, the inhibition in experiment [4] was found to be 52%.

For the compound `C/C(=C\Cn1oc(=O)[nH]c1=O)c1cccc(OCc2noc(-c3ccccc3)n2)c1`, in experiment [4], the inhibition amounted to 17%. In experiment [7], the IC50 is 3 µM.

Turning to `Cc1oc(-c2ccc(C(F)(F)F)cc2)nc1COc1ccc2oc(Cn3oc(=O)[nH]c3=O)cc2c1`, the IC50 result in experiment [6] was “Not significant”. In [4], this compound gave an inhibition of 14%.

Take `COc1ccc(/C(=C\Cn2oc(=O)[nH]c2=O)c2cccc(OCc3nc(-c4ccc(C(F)(F)F)cc4)oc3C)c2)cc1`: the inhibition in experiment [1] is 34%; in [4], 56%. The Decrease entry in experiment [2] and in experiment [3] was “Not significant” throughout.

As for `C/C(=C\Cn1oc(=O)[nH]c1=O)c1ccc2oc(Cc3nc(-c4ccc(C(F)(F)F)cc4)oc3C)cc2c1`, the inhibition came out at 53% in experiment [1] and 57% in experiment [4]. In addition, the Decrease in the experiment with Mus musculus [8] stood at 31%.

Regarding `C/C(=C\Cn1oc(=O)[nH]c1=O)c1cccc(COc2cc(C(F)(F)F)cc(C(F)(F)F)c2)c1`, the inhibition in experiment [4] came out at 64%. Also, in experiment [7], the IC50 was 12 µM.
